From PMC8154207 (JACS Au, 2021)
“And” between values parts separate entries of the source, which are not always exact repeats. Identical values can stand only once. Like-named read-outs stand apart in the source and are kept apart here.

Columns and labels:
A549 cells [1] = test: SRB cytotoxicity assay, 2D monolayer; assay type: cell-based, human; details: read-out: EC50 A549
In short: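 Cells were seeded in 96-well plates (A549 5000, A375 7000, MCF7 8000, MRC5 6000 cells/well) in OptiMEM with 2.4% FCS, then held 24 h at 37 °C, 7.0% CO2. Six concentrations were added in triplicate for 72 h. Plates were fixed with cold 10% TCA (4 °C, ≥4 h), stained with 0.6% SRB (30 min) and solubilized in 10 mM Tris; absorbance read at 510 nm. EC50 was taken versus untreated wells; three independent experiments, 95% CI.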

[2] = target: Kv11.1 (hERG) potassium channel (Homo sapiens, UniProt Q12809); test: [3H]dofetilide displacement assay on HEK293 Kv11.1 cell membranes; assay type: binding; details: tested concentration 10 μM
Kv11.1 (hERG) potassium channel, sequence (Q12809 whole entry): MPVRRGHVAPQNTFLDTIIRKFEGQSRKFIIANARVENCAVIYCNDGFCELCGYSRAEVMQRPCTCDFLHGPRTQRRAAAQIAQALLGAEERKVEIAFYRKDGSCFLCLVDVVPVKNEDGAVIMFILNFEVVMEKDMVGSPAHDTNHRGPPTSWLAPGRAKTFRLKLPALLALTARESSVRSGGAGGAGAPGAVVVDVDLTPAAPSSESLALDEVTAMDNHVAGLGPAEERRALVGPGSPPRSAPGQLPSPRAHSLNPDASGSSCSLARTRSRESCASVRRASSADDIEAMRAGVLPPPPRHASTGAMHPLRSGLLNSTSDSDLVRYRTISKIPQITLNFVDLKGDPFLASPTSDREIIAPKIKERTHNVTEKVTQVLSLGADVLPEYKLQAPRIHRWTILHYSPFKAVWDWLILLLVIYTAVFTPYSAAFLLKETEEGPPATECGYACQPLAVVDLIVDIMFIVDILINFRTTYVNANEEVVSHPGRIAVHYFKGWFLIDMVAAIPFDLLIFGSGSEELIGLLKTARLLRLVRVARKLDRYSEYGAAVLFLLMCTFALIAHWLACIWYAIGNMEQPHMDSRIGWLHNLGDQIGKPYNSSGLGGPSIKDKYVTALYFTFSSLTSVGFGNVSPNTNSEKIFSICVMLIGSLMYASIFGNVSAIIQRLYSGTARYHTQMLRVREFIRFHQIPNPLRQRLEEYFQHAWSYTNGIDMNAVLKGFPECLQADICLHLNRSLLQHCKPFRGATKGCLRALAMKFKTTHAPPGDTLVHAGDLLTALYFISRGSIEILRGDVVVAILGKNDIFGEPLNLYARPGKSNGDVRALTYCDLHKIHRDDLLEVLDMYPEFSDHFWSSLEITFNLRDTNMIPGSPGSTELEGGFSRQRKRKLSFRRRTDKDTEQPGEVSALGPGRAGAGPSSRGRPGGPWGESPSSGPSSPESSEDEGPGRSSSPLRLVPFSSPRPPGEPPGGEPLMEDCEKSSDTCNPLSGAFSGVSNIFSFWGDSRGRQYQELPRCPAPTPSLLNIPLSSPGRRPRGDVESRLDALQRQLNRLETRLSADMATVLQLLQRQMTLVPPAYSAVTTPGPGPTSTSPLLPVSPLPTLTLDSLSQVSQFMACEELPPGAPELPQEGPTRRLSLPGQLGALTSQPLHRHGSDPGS
In short: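 HEK293 Kv11.1 membranes (30 μg protein) were loaded with 2 nM [3H]dofetilide at 15 °C for 90 min. Dissociation was started with 10 μM unlabeled dofetilide, without or with 10 μM test compound, for 10 min. Samples were filtered through GF/B, washed twice with ice-cold buffer and counted by scintillation. Binding (%) = 100% − [3H]dofetilide binding remaining.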

A549 cells [3] = test: Mitochondrial membrane potential, TRME staining, flow cytometry; assay type: cell-based, human; details: 20 μM, 24 h (CCCP 20 μM, 1 h), FACS
In short: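 A549 cells were seeded at 1 × 10^5 per well, grown 24 h under normoxia, then exposed to compound for 24 h. After a PBS wash, cells were stained with TRME at 150 nM for 30 min; the positive control got CCCP before staining. Harvested cells were analysed by flow cytometry, excitation 488 and emission 575.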

Compound | EC50 (A549 cells [1]; 2D monolayer, hypoxic (1% O2)) | Kv11.1 binding (100% - [3H]dofetilide binding remaining) [2] | [3H]dofetilide binding remaining [2] | EC50 (A549 cells [1]; Homo sapiens, A549, 72 h) | Influence on mitochondrial membrane potential (A549 cells [3])
N.N.[Cl][Pt][Cl] [cisplatin, reference compound] | 24 µM | – | – | – | –
c1cc(Nc2ccc3ccccc3n2)nc(-c2cccc(Nc3ccc4ccccc4n3)n2)c1 [H2biqbpy2, N6,N6′-di(quinolin-2-yl)-[2,2′-bipyridine]-6,6′-diamine] | – | 84% and 84 ± 4% | 16 ± 4% | 12 µM | –
N#CC(C#N)=NNc1cccc(Cl)c1 [CCCP, carbonyl cyanide m-chlorophenyl hydrazone, reference compound] | – | – | – | – | dramatically reduced percentage of intact mitochondrial membranes
c1cc(Nc2cc3ccccc3cn2)nc(-c2cccc(Nc3cc4ccccc4cn3)n2)c1 [H2biqbpy1, N6,N6′-di(isoquinolin-3-yl)-[2,2′-bipyridine]-6,6′-diamine] | – | 36% and 36 ± 4% | 64 ± 4% | > 200 µM | –
